# Source: PubChem
# Hits are enriched below; roughly 2.5% of the tested compounds scored in any of these assays.
# SENP7 block = inhibitors of human SENP7 protease; Q9BQF6; recombinant SENP7, Z-RLRGG-aminoluciferin luminescence, 40 min; inhibition, % at 5 µM; 330,000 compounds, 1.5% hits; AID 434973;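 active = inhibition above about 50% at the single test dose, limit read from the data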;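 also: plate controls were DMSO with enzyme for no effect and no enzyme buffer wells for full effect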
# SENP8 block-1 = SENP8 (human) protease inhibition. Q96LD8. recombinant SENP8, Nedd8 substrate fluorescence. inhibition, % at 20 µM. 360,000 compounds, 0.64% hits. AID 602440; in the data active = inhibition mostly above about 40%, no sharp cut-off; inactive = mostly below about 27%
# Target sequence (Q96LD8 whole entry, looked up): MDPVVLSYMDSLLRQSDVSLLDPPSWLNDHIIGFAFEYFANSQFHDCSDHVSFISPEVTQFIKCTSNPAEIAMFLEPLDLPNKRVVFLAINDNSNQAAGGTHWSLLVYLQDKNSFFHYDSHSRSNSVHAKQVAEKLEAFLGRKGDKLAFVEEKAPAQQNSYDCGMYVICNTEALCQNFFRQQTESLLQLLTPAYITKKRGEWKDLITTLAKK
# SENP8 block-2 = blocks the human protease SENP8; purified SENP8, Z-RLRGG-aminoluciferin cleavage, luminescence; inhibition, % at 10 µM; AID 2540; 330,000 compounds, 1.2% hits; Q96LD8; in the data active = inhibition above about 50%
# SENP6 inh = SENP6 protease inhibition; Q9GZR1; Recombinant SENP6 catalytic domain, aminoluciferin luminescence; inhibition, % at 10 µM; 330,000 compounds, 1.8% hits; AID 2599;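 active = inhibition above about 50% at the single tested dose, limit read from the data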;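 also: plate controls were DMSO wells with enzyme for no effect and DMSO wells lacking enzyme for full effect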
# SENP1 inh = inhibitors of human SENP1 SUMO protease catalytic domain. Q9P0U3. recombinant SENP1 catalytic domain, CyPet-SUMO1-YPet FRET cleavage. inhibition, % at 10 µM. 360,000 compounds, 0.21% hits. AID 624204;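 active = inhibition at least 30% at 10 µM, raw YFP signal under a set limit, fluorescence ratio 0.5 to 1.5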;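 also: 0% = enzyme with DMSO and 100% = no enzyme wells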
# Target sequence (Q9P0U3 419-644 limits assumed): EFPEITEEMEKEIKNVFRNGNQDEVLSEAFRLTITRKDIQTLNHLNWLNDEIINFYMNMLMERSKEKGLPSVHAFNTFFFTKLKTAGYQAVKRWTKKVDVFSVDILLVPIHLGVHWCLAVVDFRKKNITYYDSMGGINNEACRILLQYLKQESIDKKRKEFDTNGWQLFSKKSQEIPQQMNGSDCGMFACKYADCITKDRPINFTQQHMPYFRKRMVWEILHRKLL
#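 Compound: 10 µM single point, 0.5% DMSO; Test system: hSENP1 catalytic domain, recombinant; Timing: 50 min reaction at room temperature; Technique: FRET, CFP and YFP emission; Control set: no-enzyme wells low, DMSO-plus-enzyme wells high control.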
# SENP8 conf = human SENP8 inhibition, confirmed | shares compounds with SENP7 block | Recombinant SENP8, Z-RLRGG-aminoluciferin luminescence, 60 min | inhibition, % at 12.5 µM | 6,200 compounds, 40% hits;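 active = mean inhibition across replicates above about 50%, limit read from the data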
# SENP6 conf = confirmation of human SENP6 protease inhibitors; AID 488915; recombinant SENP6, Z-RLRGG-aminoluciferin luminescence; shares compounds with SENP7 block; 6,200 compounds, 58% hits; inhibition, % at 12.5 µM
# SENP7 conf = confirmation of human SENP7 protease inhibitors; shares compounds with SENP7 block; recombinant SENP7, Z-RLRGG-aminoluciferin luminescence, 40 min; inhibition, % at 12.5 µM; 6,200 compounds, 69% hits; AID 488917
# Casp3 select = selectivity test for SENP inhibitors: human caspase-3 inhibition. shares compounds with SENP7 block. purified caspase-3, Z-DEVD-aminoluciferin luminescence, 60 min. inhibition, % at 12.5 µM. 6,200 compounds, 60% hits. AID 488918;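 active = mean inhibition above about 50%, limit read from the data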;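 also: plate controls were enzyme with DMSO for no effect and wells without caspase-3 for full effect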
# Luc interf = luminescence interference (SENP counter-screen). 6,200 compounds, 39% hits. shares compounds with SENP7 block. Pre-incubated SENP8/Z-RLRGG-aminoluciferin, luciferase luminescence interference. AID 488919. inhibition, % at 12.5 µM;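 active = mean inhibition above about 50% when retested at one dose, limit read from the data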;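 also: plate controls were DMSO wells with completed reaction for no effect and substrate without enzyme for full effect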
# Starred values were filed as active, the others as inactive; x = not tested or not shown.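 The calls were made as follows, unless noted: active = mean inhibition above about 50% in the one-dose retest (limit read from the data); inactive = the rest.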
SMILES,SENP7 block,SENP8 block-1,SENP8 block-2,SENP6 inh,SENP1 inh,SENP8 conf,SENP6 conf,SENP7 conf,Casp3 select,Luc interf
C[C@@H]1CN([C@H](C)CO)C(=O)CCCn2nncc2CO[C@H]1CN(C)C(=O)C1CCCCC1,x,24,x,x,1,x,x,x,x,x
O=C(NC(=O)c1ccccc1)Nc1ccccc1,93*,6,77*,83*,2,5,27,50*,46,19
Clc1ccc(C2=NN=C3COc4ccccc4N3C2)cc1,8,-22,-5,20,-2,x,x,x,x,x
CCN1CCN(C2=C(NS(=O)(=O)c3ccc(C)cc3)C(=O)c3ccccc3C2=O)CC1,21,43*,30,52*,-5,-4,26,6,3,-4
CCCSc1cc(NCCOC(C)=O)c([N+](=O)[O-])c2nonc12,8,26,-7,0,-23,x,x,x,x,x
CN(C(=O)OC(C)(C)C)c1ccc(-c2nc3ccccc3s2)cc1,100*,-488,95*,100*,-2,95*,97*,100*,93*,46
O=C(N/N=C/c1cc2c(cc1Cl)OCO2)c1ccccn1,2,-258,47,66*,1,0,-6,2,52*,9
CC(C)c1ccc(NC(=O)COC(=O)c2nn(C)c(=O)c3ccccc23)cc1,9,19,10,-8,2,x,x,x,x,x
CCCCC(CC)CNC(=O)CN1C(=O)NC2(CCc3ccccc32)C1=O (centres undefined),0,-2,6,9,-2,x,x,x,x,x
Cc1nc2ncccn2c1-c1csc(Nc2ccc(O)cc2)n1,-1,-10,7,-7,3,x,x,x,x,x
O=C(c1cc(-c2ccc3c(c2)OCO3)on1)N1CCOCC1,57*,-3,32,67*,1,58*,52*,84*,82*,54*
CC(=O)NC1=C(N(C)C2CCS(=O)(=O)C2)C(=O)c2ccccc2C1=O (centres undefined),25,66*,28,67*,-3,45,74*,42,4,-3
CC(=O)N1CCCc2cc(S(=O)(=O)NC(C(=O)NC3CCCCC3)C(C)C)ccc21 (centres undefined),4,11,2,-18,2,x,x,x,x,x
CCCOc1ccc(C(=O)N(CC(C)C)c2c(N)n(Cc3ccccc3)c(=O)[nH]c2=O)cc1,-10,-10,-15,-13,-9,x,x,x,x,x
Cc1cc(Br)cc(C=Nc2ccc(N3CCOCC3)cc2)c1O,73*,37,-6,29,87,12,12,-1,29,3
CCCN1C(=O)/C(=C\C=C2/Sc3ccccc3N2CCO)SC1=S,6,20,2,-2,28,x,x,x,x,x
COc1ccc(C(=O)OCC(=O)NCc2ccc3c(c2)OCO3)cc1S(=O)(=O)N1CCOCC1,10,8,5,7,-1,x,x,x,x,x
O=C1NC(=O)/C(=C\c2ccc(OCc3ccccc3)cc2)S1,-2,16,45,64*,2,17,33,-1,6,6
O=C(O)c1cccc(-n2cc(-c3cccc(C(F)(F)F)c3)cn2)c1,59*,22,78*,85*,-1,-6,87*,97*,11,91*
COc1ccc(CN(C)C(=S)Nc2ccc(Cl)cc2)cc1,9,6,3,8,3,x,x,x,x,x
O/N=C/c1ccc(OCc2ccccc2)c(Cl)c1,59*,7,64*,86*,3,8,72*,90*,41,76*
Cc1cc(NC(=O)CSc2ccc(-c3nc4cc(C)c(C)cc4[nH]3)cn2)no1,51*,-301,0,6,-19,-4,0,8,6,5
CCN(CC)S(=O)(=O)c1ccc(NC(=O)C(C)N(c2ccc(OC)cc2)S(C)(=O)=O)cc1 (centres undefined),-1,0,1,1,0,x,x,x,x,x
O=[N+]([O-])c1ccc(N2CCOCC2)cc1NC(c1ccccc1)c1ccccc1,7,28,-6,-2,1,x,x,x,x,x
